Results from different studies.
Each line is one published result; the experiments were not run side by side.
Target: Glycogen synthase kinase-3 beta (GSK3B, Homo sapiens, UniProt P49841)
Mode: inhibitor

Structure (SMILES)	observed	method	tested at	inhibition [%]
COc1ccc2c(c1)O[C@H]1c3ccc(OC)cc3OC[C@@H]21	enzyme activity	ADP detection	100 µM	32.9
CN(c1ncccc1CNc1nc(Nc2ccc3c(c2)CC(=O)N3)ncc1C(F)(F)F)S(C)(=O)=O	enzyme activity		1 µM	92.7
CN(C)C1CCN(CC#Cc2nn(C3CCCC3)c3nc(NCc4ccccc4)ncc23)C1 (stereo not shown)	enzyme activity	FRET	0.1 µM	-4
c1ccc(CNc2nc(N3CCOc4ccccc43)nc3c2CCCC3)cc1	target engagement in cells	chemoproteomics	20 mM	-3.9
CCN(CC)CCNC(=O)c1c(C)[nH]c(/C=C2\C(=O)Nc3ccc(F)cc32)c1C	enzyme activity		10 µM	3
COc1cc2ncnc(Nc3ccc(Oc4ccccc4)c(C)c3C)c2cc1OC	enzyme activity		1 µM	4
C=CC(=O)Nc1cc(Nc2nccc(Nc3cc(Cl)c(F)cc3C(C)(C)O)n2)c(OC)cc1N1CC[C@@H](N(C)C)C1	enzyme activity		1 µM	9
NC(=O)c1cnccn1	enzyme activity	ADP detection	100 µM	7.9
Nc1nc(Nc2ccc(S(N)(=O)=O)cc2)sc1C(=O)c1ccccc1[N+](=O)[O-]	enzyme activity		0.1 µM	60 to 66
NS(=O)(=O)Cc1noc2ccccc12	enzyme activity	ADP detection	100 µM	21.9
COc1cccc2c(NCc3ccccc3)nc(-n3c(N)nc4ccccc43)nc12	target engagement in cells	chemoproteomics	20 mM	1
CC(C)NCC(O)c1ccc(NS(C)(=O)=O)cc1 (stereo not shown)	enzyme activity	ADP detection	100 µM	8.4
O=C(CSc1nc2nccnc2c(=O)n1CCc1ccccc1)Nc1nccs1	enzyme activity		10 µM	-5
